Screening results as filed in PubChem.
Mdm2-MdmX inh – inhibitors of human Mdm2/MdmX interaction; O15151+Q00987; SaOS-2 split-luciferase Mdm2/MdmX complementation, luminescence; inhibition, % at 8 µM; 330,000 tested, 3% active;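 active = inhibition of at least 50% at 8 µM in the primary screen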
XBP1 UPR activ – activators of adaptive arm of unfolded protein response (XBP1); activation, % at 20 µM; CHO-XBP1 luciferase reporter, IRE1-XBP1 UPR activation, luminescence; percent of tunicamycin response, DMSO as zero; 330,000 tested, 0.33% active; AID 463104;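 active = versus positive control, 20 µM dose yields 30% or more activation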
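Material: CHO-XBP1 cells stably carrying IRE1-XBP1-driven luciferase reporter | Medium: F12 with 10% serum | Compound dosing: 20 µM single concentration, DMSO 1% | Incubation: Overnight seeding at 37 °C, 6 h compound treatment at 37 °C | Detection: Steady-Glo luminescence read | Read-out basis: % activation of reporter signal versus tunicamycin and DMSO controls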
Beta2AR agonist – human beta-2 adrenergic receptor agonism by FAP. P07550. response, % (concentration not given with the values). AID 504454. 340,000 tested, 0.43% active. Am2.2-beta2AR cells, FAP receptor internalization, flow cytometry;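 active = response above a set limit, near 3 SD of response in nonfluorescent compounds, cut at about 42% in these data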
CHOP UPR activ – activators of apoptotic arm of unfolded protein response (CHOP). CHO-CHOP luciferase reporter, UPR activation, luminescence; percent of tunicamycin response over DMSO baseline. activation, % at 10 µM. 330,000 tested, 0.34% active. AID 449763;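 active = at 10 µM dose, activation of 40% or more, normalized to positive control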
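assay system = CHO CHOP reporter cells | amount = 500 CHO-CHOP cells per well | buffer or medium = F12 with 10% FBS | incubation = 16-18 h cell attachment, then 6 h compound exposure, 37 °C | detection = luminescence read with Steady-Glo | read-out = percent activation relative to tunicamycin control | controls = tunicamycin high control, DMSO low control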
Mdm2 ligase inh – inhibitors of human Mdm2 E3 ubiquitin ligase. Q00987. cell-based MDM2 ubiquitination luciferase reporter, 2 h; 0 = plate control, 100 = twice control, blank-subtracted. signal enhancement, % at 5 µM. 210,000 tested, 0.11% active. AID 1230;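 active = signal enhancement of 30% or more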;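 note: luminescence tracks abundance of the self-degrading MDM2-luciferase fusion protein; higher signal means inhibition of MDM2 E3 ligase activity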
Target sequence (Q00987 whole entry, looked up, the tested form may be a part): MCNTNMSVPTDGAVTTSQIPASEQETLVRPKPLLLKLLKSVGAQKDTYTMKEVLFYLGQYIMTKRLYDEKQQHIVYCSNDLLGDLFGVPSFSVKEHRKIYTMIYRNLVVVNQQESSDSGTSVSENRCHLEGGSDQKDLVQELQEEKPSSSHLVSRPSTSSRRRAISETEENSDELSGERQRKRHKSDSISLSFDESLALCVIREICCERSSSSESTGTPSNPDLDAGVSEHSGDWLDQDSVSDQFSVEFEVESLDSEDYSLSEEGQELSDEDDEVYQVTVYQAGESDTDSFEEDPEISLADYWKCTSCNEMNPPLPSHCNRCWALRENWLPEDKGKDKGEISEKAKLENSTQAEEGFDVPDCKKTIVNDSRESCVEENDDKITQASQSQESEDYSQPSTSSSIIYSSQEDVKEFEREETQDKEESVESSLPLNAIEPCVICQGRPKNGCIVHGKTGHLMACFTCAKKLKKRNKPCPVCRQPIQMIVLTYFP
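Test system: stable mammalian line carrying autodegrading MDM2–luciferase fusion reporter; quantity: 2000 cells in each well; times: 4 h cell settling then 2 h compound exposure, 37 °C; detection: luminescence with SteadyLite reagent, 15 min at room temperature; evaluation: percent signal gain over controls, blank-subtracted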
Dynein transport – blocks dynein driven cargo transport along microtubules. 3617.4 mouse cells, GR-EGFP nuclear translocation imaging; test concentration mostly 20 µM; stimulated with dexamethasone, 1 µM; stronger effect = lower value. z-score, hits read low. 220,000 tested, 0.47% active;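 active = plate z-score of nuclear minus cytoplasmic receptor signal below a set negative limit, without overly bright fluorescence or cell loss, cut at about -3.5 in these data, passing the limit was not always enough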;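 note: z-score of nuclear minus cytoplasmic ring GR-EGFP intensity difference per well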
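Schedule: 48 h induction, then 1 h compound, then 30 min agonist, 37 °C. Buffer or medium: tetracycline-free induction medium containing charcoal-stripped FBS. Reagent: 1.0 µM final dexamethasone stimulus. Evaluation: nuclear versus cytoplasmic GR-EGFP signal, averaged per well. Signal: high-content fluorescence imaging after fixation.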
Mdm2-MdmX conf – confirmation of human Mdm2/MdmX interaction inhibitors; shares compounds with Mdm2-MdmX inh; Mdm2-MdmX binding, luminescent assay; inhibition, % at 8 µM; 10,000 tested, 55% active; AID 489028; in the data active = inhibition above about 40%
FLuc counter – counter-screen for Mdm2/MdmX inhibitors: full-length luciferase. 6,200 tested, 77% active. shares compounds with Mdm2-MdmX inh. SaOS-2 full-length luciferase counterscreen, luminescence. inhibition, % at 8 µM;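 active = mean inhibition at 8 µM reaching about 37%, which flags the compound as non-specific, limit read from the data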;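 note: p53-null SaOS-2 cells with luciferase driven by a doxycycline-inducible promoter; compound on cells about two nights before reading with doxycycline added after day one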
Hits are given with their value; - = inactive; . = not tested or not shown. Rows were chosen to be rich in hits. Some 3.7% of all compounds tested hit in one or more screens of this group.

SMILES	Mdm2-MdmX inh	XBP1 UPR activ	Beta2AR agonist	CHOP UPR activ	Mdm2 ligase inh	Dynein transport	Mdm2-MdmX conf	others
CC1CCC(C(C)C)C(OCC(O)CNC(C)c2ccccc2)C1 (stereo unspecified)	60.5	-	-	-	-	-	45.8	FLuc counter=69.6
Nc1c(C(=O)CSc2nc(-c3ccccc3)cs2)c(=O)[nH]c(=O)n1C1CC1	-	-	-	-	.	.	.
Cn1c(N2CCCCC2)nc2c1c(=O)[nH]c(=O)n2C	-	-	-	-	-	-	.
COc1ccc(C(C(=O)NC2CCCCC2)N(C(=O)CCl)c2ccc(OC)cc2)cc1 (stereo unspecified)	100	-	-	-	-	-	100	FLuc counter=50
O=S(=O)(c1ccccc1)N(CC1CO1)c1cccc2ccccc12 (stereo unspecified)	-	-	-	-	-	-	.
CCCCCCOC(=O)C[N+](C)(C)CCOC1CC2CCC1(C)C2(C)C (stereo unspecified)	67	-	-	-	-	-	74	FLuc counter=-
COc1ccccc1C/C(N)=N/OC(=O)c1ccc2c(c1)OCO2	78	-	-	-	-	-	41	FLuc counter=70
O=C(Cc1cccc(NC(=O)C2CCN(C(=O)C3CCC3)CC2)c1)Nc1cccc(C(=O)N2CCOCC2)c1	.	.	-	.	.	.	.
CCOC(=O)CC1C(=O)NCCN1S(=O)(=O)c1ccc(NC(C)=O)cc1 (stereo unspecified)	-	-	-	-	.	.	.
CCN1C(=O)[C@@H]2Cc3c([nH]c4ccccc34)C(c3ccc(OC)cc3)N2C1=S (stereo partly specified)	73	-	-	-	.	.	58	FLuc counter=58
COc1ccc(NC(=O)N(C)C[C@H]2Oc3c(NC(=O)c4nc5ccccc5s4)cccc3C(=O)N([C@@H](C)CO)C[C@H]2C)cc1	-	-	-	-	.	.	.
CC(C)=CCc1cc([C@@H]2COc3c(ccc4c3C=CC(C)(C)O4)C2)c(O)cc1O	63.7	-	-	-	.	.	-
CCc1c(C(=O)NC2CCCc3ccccc32)[nH]c(C)c1C(C)=O (stereo unspecified)	84.6	-	-	-	.	.	65.3	FLuc counter=51.5
CC(C)N(C(=O)[C@H]1C[C@H](CC(=O)NCC23CC4CC(CC(C4)C2)C3)C(=O)N2CCc3c([nH]c4cc(-c5ccco5)ccc34)[C@]12C)C(C)C	70	-	-	-	.	.	-
O=C(NCC1CCCO1)c1cc(Br)c(Br)s1 (stereo unspecified)	-	-	-	-	.	.	.
Cc1cc(/C=N/n2cnnc2)c(C)n1-c1ccc(OCc2ccc(F)cc2)cc1	65	-	-	-	-	-	-	FLuc counter=78
CCCN(CCC)CCCNC(=S)Nc1ccc2nc(N3CCCC3)cc(C)c2c1	78.4	-	-	-	-	-	45.4	FLuc counter=62.6
CCN(CC(=O)NC(C)(C)C)C(=O)c1ccccc1SCC(=O)NC1CCCCCCC1	-	-	-	-	.	.	.
CCc1oc(C(=O)O)cc1CN(CC)CC	-	-	-	-	-	-	.
O=C(Nc1nc2cc3c(cc2s1)OCO3)c1ccco1	.	.	-	.	.	-	.
CCCN(CC(=O)Nc1ccccc1OC)C(=O)c1ccc(COc2ccccc2)o1	-	-	-	-	.	.	.
N#Cc1nc(NCC(F)F)nc(Nc2cc(F)cc(F)c2)n1	64	-	-	-	.	.	58	FLuc counter=-
Oc1ccc(N=Nc2ccccc2C(F)(F)F)c2cccnc12	83	-	-	-	.	.	86	FLuc counter=-
Cc1c(-c2cccc(Cl)c2)nc2ccccc2c1C(=O)NC1CC1	-	-	-	-	.	.	.
COc1ccc(C[C@H]2CN3C(=NC[C@@H]3Cc3ccccc3)N2CCNC(=O)c2ccc(C)c(Br)c2)cc1	100.3	-	-	-	.	-	41.8	FLuc counter=56.7
SMILES	Mdm2-MdmX inh	XBP1 UPR activ	Beta2AR agonist	CHOP UPR activ	Mdm2 ligase inh	Dynein transport	Mdm2-MdmX conf	others
CC(Sc1ncnc2sc(-c3ccccc3)cc12)C(=O)NCC1CCCO1 (stereo unspecified)	67	-	-	-	.	.	59	FLuc counter=91
COC(=O)c1cccc(NC(=O)Nc2ccc(Cl)cc2)c1	-	-	-	-	-	-	.
O=C(Cn1cnc2cc([N+](=O)[O-])ccc2c1=O)Nc1cccc(S(=O)(=O)N2CCOCC2)c1	61	-	-	-	-	-	-
COc1ccc(NC(=O)CN(C)C(=O)/C=C/c2ccc(S(=O)(=O)N3CCCCCC3)cc2)cc1	-	-	-	-	.	.	.
COc1cc(S(=O)(=O)N2CC(=O)Nc3ccccc32)ccc1NC(C)=O	-	-	-	-	.	.	.
CCN(CC)c1ccc(/C=N/NC(=O)c2cccc(S(=O)(=O)N3CCOCC3)c2)c(O)c1	75.4	-	-	-	-	-	84.0	FLuc counter=52.9
CCOC(=O)c1c(C)[nH]c(C(=O)OCC(=O)NCc2ccc(F)cc2)c1C	78	-	-	-	.	.	-
COc1ccc(NS(=O)(=O)c2cc(NC(=O)CCc3ccccc3)ccc2N2CCOCC2)cc1	.	.	-	.	.	.	.
COc1ccc(COc2cc(-c3cccc(OC)c3)nc3ccc(NC(=O)c4ccc(OC)cc4)cc23)cc1	52.3	-	-	-	.	-	40.1	FLuc counter=62.1
O=C(COC(=O)COc1ccc(Cl)cc1)NC1CC1	-	-	-	-	.	.	.
CC(C)=C[C@H]1C[C@H](C)[C@H]2CC[C@H](C)c3c(O[C@@H]4OC[C@@H](O)[C@H](O)C4O)c(O)c(C)c1c32 (stereo partly specified)	-	-	-	-	.	.	.
CN1C2CCC1/C(=C\c1ccccc1F)C(=O)/C2=C/c1ccccc1F	59	-	-	-	-	-	41	FLuc counter=-
CCCC(=O)NC(c1ccc(C)cc1)c1ccc2cccnc2c1O (stereo unspecified)	80.6	-	-	-	.	.	87.2	FLuc counter=53.0
Cc1ccccc1-c1nc(C#N)c(N2CCCCC2)o1	-	-	-	-	.	.	.
COc1ccc(OC)c(C(=O)/C=C/c2ccccc2C(F)(F)F)c1	89.0	-	-	-	-	-	65.2	FLuc counter=-
COc1cccc(CCNC(=O)CC2C(=O)NCCN2Cc2ccc(C)o2)c1 (stereo unspecified)	-	-	-	-	.	.	.
COc1cc(-c2nc3ccccc3s2)ccc1O	-	-	-	-	-	-	.
O=C(COC(=O)/C=C/C(=O)OCC(=O)NC12CC3CC(CC(C3)C1)C2)NC12CC3CC(CC(C3)C1)C2	94	-	-	-	-	-	-	FLuc counter=68
CCNCc1ccccc1OCc1ccccc1	-	-	-	-	-	-	.
